Most compounds without a hit are left out; they make up all but 3.9% or so of the library.
CHRM1 agonist: human M1 muscarinic receptor agonism. AID 588814. CHO-K1 hM1, Fluo-8 calcium fluorescence, agonist mode; 0% DMSO, 100% acetylcholine EC100. activation, % at 3 µM. P11229. 360,000 compounds, 0.33% hits;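 active = activation above the run's mean compound activation plus 3 SD, cut at about 16% in these data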;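 also: peak over basal fluorescence ratio within a 140 s kinetic read after compound addition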
CHRM1 antagonist: human CHRM1 antagonism; inhibition, % at 3 µM; 360,000 compounds, 1.3% hits; CHO-K1 hM1, Fluo-8 calcium fluorescence, ACh EC80 antagonist; AID 588852;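 active = percent inhibition above its own plate's cutoff, namely the mean of that plate's compound wells plus 3 SD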;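 also: peak over basal fluorescence ratio during 140 s after agonist addition; 0% = ACh EC80 plus DMSO and 100% = DMSO alone without agonist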
HTR2A ag: agonists of mouse serotonin 5-HT2A receptor (HTR2A) | AID 624169 | P35363 | 360,000 compounds, 0.66% hits | CHO-K1 mHTR2A beta-arrestin complementation, luminescence; percent of 30 µM serotonin response | activation, % at 7.6 µM;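 active = activation above a run cutoff, the mean activation of all tested compounds plus 3 SD, cut at about 14% in these data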;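 also: 0% = plate median of compound wells and 100% = 30 µM serotonin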
CHRM1 PAM: potentiates human M1 receptor response to acetylcholine. CHO-K1 hM1, Fluo-8 calcium fluorescence, ACh EC20; 0% = ACh EC20, 100% = maximal ACh. P11229. 360,000 compounds, 0.088% hits. activation, % at 3 µM; in the data active = activation above about 19%, passing the limit was not always enough
TAAR1 antag: human TAAR1 antagonism; Q96RJ0; CHO RD-HGA16 TAAR1, Fluo-8 calcium fluorescence, antagonist; inhibition, % at 3 µM; 360,000 compounds, 1.5% hits;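 active = inhibition above a per-plate cutoff, the mean inhibition of test compounds on that plate plus 3 SD, cut at about 49% in these data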;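 also: 0% = DMSO plus EC80 beta-PEA response and 100% = DMSO alone without agonist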
Target sequence (Q96RJ0 whole entry, looked up): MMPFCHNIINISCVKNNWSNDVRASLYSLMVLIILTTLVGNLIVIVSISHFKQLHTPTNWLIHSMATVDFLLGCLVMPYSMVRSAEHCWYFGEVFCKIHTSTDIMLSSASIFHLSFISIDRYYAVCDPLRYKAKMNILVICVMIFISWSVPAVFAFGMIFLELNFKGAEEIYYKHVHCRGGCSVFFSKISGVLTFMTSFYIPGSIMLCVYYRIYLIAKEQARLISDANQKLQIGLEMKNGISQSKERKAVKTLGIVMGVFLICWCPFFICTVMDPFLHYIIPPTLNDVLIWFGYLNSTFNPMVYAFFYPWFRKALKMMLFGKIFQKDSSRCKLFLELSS
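Test system: hTAAR1-expressing CHO RD-HGA16 cells, Gα16-coupled; Probe or stimulus: EC80 β-phenethylamine stimulus; Compound dosing: single nominal final test compound concentration of 3 µM; Timing: 140 s kinetic read after compound, 140 s after agonist; Signal: Fluo-8 calcium-sensitive fluorescence; Measure: % inhibition of agonist calcium response; Controls: DMSO and EC80 PEA controls.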
TAAR1 agonist: agonists of human TAAR1 | CHO RD-HGA16 TAAR1, Fluo-8 calcium fluorescence; vehicle wells 0%, saturating PEA agonist 100% | 360,000 compounds, 0.99% hits | AID 624467 | activation, % at 3 µM | Q96RJ0;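 active = activation above the mean activation of all test compounds in the run plus 3 SD, cut at about 38% in these data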
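Signal – calcium-sensitive Fluo-8 signal, excitation 470-495, emission 515-575 nm · System – RD-HGA16 (CHO) cells co-expressing Gα16 and hTAAR1 · Incubation – 17-24 h seeding, 75 min 37 °C dye, 30 min RT · Compound dosing – 3 µM single concentration · Repeats – no replicates (n 1)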
* hit, by the source's call; . = no result given.

SMILES | CHRM1 agonist | CHRM1 antagonist | HTR2A ag | CHRM1 PAM | TAAR1 antag | TAAR1 agonist
Cc1cc2c3c(c1)C1(SCC(=O)N1c1ccc(F)cc1)C(=O)N3C(C)(C)CC2C (stereo not drawn) | 5 | -2 | -2 | -1 | 9 | 48*
c1ccc(-c2nc(NCc3cccs3)c3ccccc3n2)cc1 | -3 | -1 | -4 | -3 | -10 | 6
COc1cccc(/C=N/NC(=O)c2cc3c(OC)c(OC)ccc3[nH]2)c1OC | -3 | 22 | -3 | -18 | 43 | 21
CCN(Cc1ccccc1)Cc1nc(CCc2ccccc2)no1 | -3 | -12 | -3 | 5 | 17 | 5
CC(C)(C)c1ccccc1NC(=O)Nc1nc(C(N)c2ccccc2Cl)cs1 (stereo not drawn) | 3 | -13 | 1 | 16 | 2 | 44*
O=C(Nc1ccccc1C(=O)NC(Cc1ccccc1)C(=O)NC1CCCCC1)c1ccccc1 (stereo not drawn) | -8 | -11 | -1 | 9 | 26 | 0
Clc1cccc(COn2c(-c3ccc(Cl)cc3Cl)nc3ncccc32)c1 | -5 | 2 | -3 | -8 | -5 | 7
C=CC[n+]1ccc(/C=C2\C=Cc3cc(C)ccc3N2CC)c2ccccc21 | -3 | 44* | -4 | -13 | . | .
Clc1cccc2c1Sc1ccccc1CC2N1CCNCC1 (stereo not drawn) | -9 | 88* | -5 | -26 | 23 | 21
CN(C)CCOc1ccc2ccccc2c1 | -4 | 5 | -6 | -3 | -14 | 4
Cc1ccc(NC(=S)NC2CCSc3ccccc32)cc1 (stereo not drawn) | -12 | 79* | -7 | -36 | 19 | -3
CC(C)c1ccc(S(=O)(=O)NC2CCS(=O)(=O)C2)cc1 (stereo not drawn) | 2 | -22 | 8 | 18 | -9 | 1
CN(C)C(=O)c1ccc(NC(=O)c2cccc(S(=O)(=O)N3CCN(Cc4ccccc4)CC3)c2)cc1 | -3 | 3 | 0 | -3 | 14 | 4
O=C(O)c1cccc(-n2nc(-c3ccc(Cl)c([N+](=O)[O-])c3)c3ccccc3c2=O)c1 | -10 | -5 | -2 | 6 | -35 | -3
O=C(COC(=O)/C=C/c1cccc(F)c1)Nc1ncccn1 | -3 | -14 | 0 | 24* | -2 | 5
CC(C)N1CCN(c2ccncc2S(=O)(=O)N2CCN(C)CC2)CC1 | -8 | 47* | -3 | -26 | 5 | 0
Cc1ccc(NC(=O)CN2CCOCC2)cc1C | -4 | -32 | 2 | 15 | 0 | 0
O=C1C=CC(=O)N1Cc1ccccc1 | -2 | -29 | 18* | 5 | -14 | 1
CCN1CCc2nc3ccccc3c(C(=O)Nc3ccc(NC(C)=O)cc3)c2C1 | -1 | -15 | -2 | 17 | -16 | 0
COc1cccc(-c2ccc3c(c2)[C@@H]2C[C@H]4[C@@H](CN2CC3)[C@H](C)ON4C)c1 | . | . | . | . | 0 | 0
O=C(NCC(c1ccco1)N1CCc2ccccc2C1)c1cccc(Br)c1 (stereo not drawn) | -7 | 12 | 1 | -7 | -1 | 38*
COC(=O)N/N=C/c1cn(CCOc2ccc(OC)cc2)c2ccccc12 | -2 | 15 | 7 | -9 | 50* | 1
CCCCNC(=O)C1C2C=CC(C2)C1C(=O)O (stereo not drawn) | -8 | 4 | -1 | 16 | -5 | 42*
COc1ccc2c(Cl)c(C(=O)NN3CCN(C)CC3)sc2c1 | -6 | -5 | -4 | 1 | -11 | 0
COc1ccc(N(C)S(=O)(=O)c2cccc(C(=O)NCC(c3cccs3)N(C)C)c2)cc1 (stereo not drawn) | -7 | 52* | -18 | -26 | 2 | 4
SMILES | CHRM1 agonist | CHRM1 antagonist | HTR2A ag | CHRM1 PAM | TAAR1 antag | TAAR1 agonist
CC1c2ccsc2CCN1S(=O)(=O)c1cccs1 (stereo not drawn) | -5 | -8 | -4 | 1 | -4 | 1
O=C1CNC(=O)/C1=C\N1CCN(C(c2ccccc2)c2ccccc2)CC1 | -6 | 43* | -7 | -26 | -22 | 13
COc1ccc([C@H]2CC(=O)C=C(c3cccc(C(C)C)c3)C2)cc1OC | -2 | 20 | 1 | -9 | 66* | 5
Clc1ccc(Cn2ncc3c(N4CCN(c5ccccc5)CC4)ncnc32)cc1 | 0 | 14 | 1 | -9 | 57* | 12
CCOC(=O)C1CCN(C(=O)C(C)c2ccc([N+](=O)[O-])cc2)CC1 (stereo not drawn) | -6 | -6 | -3 | 6 | -13 | 6
Cc1c(C(=O)NCc2ccc(F)cc2)sc(=O)n1Cc1ccc(C(=O)c2ccccc2)cc1 | -4 | -6 | -2 | -3 | 54* | 1
OC(c1ccc(F)cc1)c1nc(-c2cc3ccccc3o2)cs1 (stereo not drawn) | 10 | 4 | 1 | -14 | 75* | 45*
CN(Cc1ccccc1)C1=CC(=[N+]2CCCCC2)CC(C)(C)C1 | -1 | 39* | -5 | -13 | -4 | 0
NNC(=O)[C@H](Cc1ccccc1)NC(=O)Nc1ccc2c(c1)OCCO2 | -7 | 36* | -3 | -22 | 4 | 0
COC(=O)C1=C(C)N(C)C(=NCc2cc(OC)c(OC)c(OC)c2)NC1c1ccc(C(F)(F)F)cc1 (stereo not drawn) | . | . | . | . | -25 | 3
O=S(=O)(NC1CCCCCCC1)c1ccc(F)cc1 | -4 | -7 | -1 | 4 | -19 | 11
CCOC(=O)c1nn(-c2cccc(OC)c2)c(-c2ccccc2)c1C(=O)c1ccccc1 | -3 | 15 | -5 | -6 | 56* | 0
CSCc1c(C(=O)NCCc2ccccn2)oc2ccccc12 | -6 | -3 | 0 | 6 | -21 | 4
O=C(c1cc(COc2ccc(F)cc2Cl)on1)N1CCN(C2CCCCC2)C(=O)C1 | 2 | 28* | -11 | -14 | 37 | 5
CN1CCC(OC(=O)c2ccc(Cl)cc2Cl)CC1 | -11 | -1 | -10 | -7 | 11 | 6
CC(C)(CNC(=O)c1cccc(S(=O)(=O)Nc2ccc(SC(F)F)cc2)c1)N1CCOCC1 | 1 | 35* | -6 | -15 | 5 | 6
COc1ccc(NC(=O)CN(C)C(=O)c2cc(-c3cccs3)nn2-c2ccccc2)cc1 | -3 | 3 | 6 | -3 | 55* | 9
C=CCC[C@H](Cc1ccc(F)cc1)C(=O)O[C@H](CNC(=O)[C@@H](CC=C)CC(=O)N(CCO)Cc1ccccc1)c1ccccc1 | -6 | 5 | -3 | 0 | 56* | 8
COc1ccc(C(CNC(=O)c2cccc(N(C)C)c2)N2CCCC2)cc1 (stereo not drawn) | -6 | -3 | 1 | -2 | -7 | -1
